Experimental data published in ChEMBL document CHEMBL1153326, “Benzo(h)quinoline derivatives as G-quadruplex binding agents” (Bioorg Med Chem Lett, 2009).

How the values were obtained:
Type in all cases: nucleic-acid assay
Nucleic Acid [1] = assay: Displacement of thiazole orange from synthetic oligo 17bp DNA duplex by fluorescence displacement assay
Procedure, shortened: (§1)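 Compound titrated into 0.25 µM oligonucleotide (22G quadruplex or 17 bp duplex) with thiazole orange in 10 mM cacodylate, pH 7.4, plus 100 mM KCl. Full fluorescence spectrum recorded after each addition and peak area plotted against compound concentration. Concentration cutting the area by 50% taken as IC50; binding constant calculated from a simple competitive binding model.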

Nucleic Acid [2] = assay: Displacement of thiazole orange from synthetic oligo 22G DNA G-quadruplex by fluorescence displacement assay; procedure, shortened: as §1
Nucleic Acid [3] = assay: Binding affinity to human telomeric DNA G-quadruplex assessed as change in melting temperature at 0.5 uM by fluorescein-rhodamine based FRET assay
Procedure, shortened: (§2)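 Human telomeric-repeat G-quadruplex oligo carrying a 5'/3' fluorescein–rhodamine FRET pair. Compound at 0.5 µM with the oligo at half that concentration, in 10 mM cacodylate, 100 mM NaCl, pH 7.4. Heated from 20 to 80 °C at 1 °C/min with a 2 min equilibration at each step. Emission read at 518 nm; Tm taken from the melting curve, ΔTm against no compound.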

Nucleic Acid [4] = assay: Selectivity for synthetic oligo 22G DNA G-quadruplex over synthetic oligo 17bp DNA duplex
Procedure, shortened: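 Ratio of the thiazole-orange displacement binding constant for the 22G quadruplex to that for the 17 bp duplex. Both constants come from titrating compound into 0.25 µM oligo with dye in 10 mM cacodylate, pH 7.4, 100 mM KCl, taking the 50% loss of peak area as IC50, and applying a competitive binding model.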

Nucleic Acid [5] = assay: Binding affinity to human telomeric DNA G-quadruplex assessed as melting temperature at 0.5 uM by fluorescein-rhodamine based FRET assay; procedure, shortened: as §2
Nucleic Acid [6] = assay: Binding affinity to DNA G-quadruplex
Nucleic Acid [7] = assay: Binding affinity to human telomeric DNA assessed as equilibrium binding constant by SPR
Procedure, shortened: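 SPR steady-state analysis against human telomeric quadruplex and duplex DNA, with multiple injections over a range of drug concentrations. Binding constants derived from the relative instrument response.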

SMILES	K (Nucleic Acid [1]) [×10⁵ /M]	K (Nucleic Acid [2]) [×10⁵ /M]	ΔTm (Nucleic Acid [3]) [°C]	Ratio (Nucleic Acid [4])	Tm (Nucleic Acid [5]) [°C]	Kapp (Nucleic Acid [6]) [×10⁴ /M]	K (Nucleic Acid [7]) [×10⁵ /M]
O=C(NCCN1CCCCC1)c1cc(=O)c2ccc3ccccc3c2[nH]1	1.1	0.05	1	0.05	52.2	–	–
O=C(NCCN1CCNCC1)c1c[nH]c2c(ccc3ccccc32)c1=O	0.75	0.3	1.19	0.4	52.4	–	–
CN(C)CCCNC(=O)c1cc2[nH]c3c(cnc4ccc([N+](=O)[O-])cc43)c(=O)c2n1C	–	–	–	–	–	2.7	–
O=C(NCCN1CCCCC1)c1c[nH]c2c(ccc3ccccc32)c1=O	0.24	2.5	5.17	10.4	56.4	–	–
CN1CCN(CCNC(=O)c2c[nH]c3c(ccc4ccccc43)c2=O)CC1	0.5	0.19	3.69	0.37	54.9	–	0.5
O=C(NCCN1CCNCC1)c1cc(=O)c2ccc3ccccc3c2[nH]1	2.5	0.53	1.27	0.21	52.5	–	–
O=C(Nc1ccccc1)c1c[nH]c2c(ccc3ccccc32)c1=O	6	1.4	1.05	0.22	52.3	–	–
O=C(NCCN1CCCC1)c1c[nH]c2c(ccc3ccccc32)c1=O	0.21	0.53	4.36	2.5	56	–	0.4
CN(C)c1ccc(NC(=O)c2cc(=O)c3ccc4ccccc4c3[nH]2)cc1	0.53	3.9	0.41	7.4	51.6	–	0.3
O=C(NCCN1CCCC1)c1cc(=O)c2ccc3ccccc3c2[nH]1	0.41	0.23	1.35	0.55	52.6	–	–
CN(C)c1ccc(NC(=O)c2c[nH]c3c(ccc4ccccc43)c2=O)cc1	0.74	0.53	0.19	0.71	51.4	–	–
O=C(Nc1ccncc1)c1c[nH]c2c(ccc3ccccc32)c1=O	2.5	1.4	5.29	0.51	56.5	–	–
O=C(Nc1ccncc1)c1cc(=O)c2ccc3ccccc3c2[nH]1	0.5	0.42	0.69	0.84	51.9	–	–
